A selection: hits, their analogues and other compounds. The true share with any hit is near 1.9%.
Rpn11 block: Rpn11 (human) deubiquitinase inhibition; inhibition, % at 20 µM; human 26S proteasome, Ub4-pepOG fluorescence polarization; 20S core pre-blocked with epoxomicin; 360,000 compounds, 0.59% hits; O00487;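 active = inhibition at 20 µM, scaled to each plate's controls, above about 33%, limit read from the data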
Target sequence (O00487 whole entry, looked up): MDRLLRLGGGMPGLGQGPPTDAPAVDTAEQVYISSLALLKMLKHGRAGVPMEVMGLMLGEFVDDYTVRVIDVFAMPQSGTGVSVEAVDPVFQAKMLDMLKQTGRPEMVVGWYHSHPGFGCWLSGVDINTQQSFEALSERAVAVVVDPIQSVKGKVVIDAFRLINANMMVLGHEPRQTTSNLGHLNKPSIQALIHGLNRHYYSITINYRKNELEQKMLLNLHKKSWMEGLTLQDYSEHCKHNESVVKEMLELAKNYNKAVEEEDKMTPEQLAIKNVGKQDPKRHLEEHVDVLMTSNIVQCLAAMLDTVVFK
NadD block: inhibitors of Staphylococcus aureus NadD; 360,000 compounds, 0.78% hits; inhibition, % at 20 µM; AID 602399; purified NadD enzyme, colorimetric absorbance read-out; in the data active = inhibition above about 26%
XiGFP reactiv: activators of X-chromosome reactivation in mouse fibroblasts; XiGFP mouse fibroblasts, % GFP-positive cells imaging, 3 d; cells co-treated with 5-aza-dC sensitizer; scaled so ellipticine positive control = 100%; activation, % at 7.58 µM; 360,000 compounds, 0.055% hits; AID 743238;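 active = mean normalized replicate activation at least 10% and every replicate at or above 10%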;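 also: 0% = median of on-plate neutral control wells and 100% = ellipticine 6 µM median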
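System: 68-5-11 XiGFP fibroblast line | Buffer or medium: DMEM containing 5-aza-dC | Compound: Single point | Times: Compounds 3 days, fix/stain 15 min at room temperature | Benchmarks: Positive control ellipticine, 6 µM final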
Rin1 Abl inh: blocks binding of human Rin1 to Abl; P00519+Q13671; TR-FRET Rin1/Abl binding, biochemical; inhibition, % at 7.35 µM; 360,000 compounds, 0.4% hits; AID 588664; in the data active = inhibition above about 5%, passing the limit was not always enough
ABHD5-PLIN5 inh: inhibitors of human ABHD5-perilipin-5 interaction; Q00G26+Q8WTS1; 360,000 compounds, 0.78% hits; AID 602281; Split G. princeps luciferase complementation, luminescence, 4 h; inhibition, % at 4 µM;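 active = inhibition above the mean inhibition across every tested compound plus 3 SD, cut at about 22% in these data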;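 also: 0% = DMSO only wells and the 100% control is not disclosed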
NadD conf: confirmation of Staphylococcus aureus NadD inhibitors; inhibition, % at 20 µM; 2,000 compounds, 13% hits; shares compounds with NadD block; purified S. aureus NadD, colorimetric enzyme assay; in the data active = inhibition mostly above about 42%, no sharp cut-off; inactive = mostly below about 42%
Starred values were filed as active, the others as inactive; / = no result given.

SMILES	Rpn11 block	NadD block	XiGFP reactiv	Rin1 Abl inh	ABHD5-PLIN5 inh	NadD conf
Cc1ccc(-n2[nH]c(C)c(C=Nc3ccc(S(=O)(=O)Nc4nccs4)cc3)c2=O)cc1C	14.9	41.8*	0.2	0.6	-0.5	51.8*
COc1ccc2c(c1)nc(-c1cccc(Br)c1)c(=O)n2C(c1ccccn1)c1nc2ccccc2[nH]1 (stereo unspecified)	-3.4	46.4*	-0.1	0.9	16.7	31.5
S=c1[nH]nc(-c2ccncc2)n1/N=C/c1cn(-c2ccccc2)nc1-c1ccc(Cl)cc1	-2.6	45.3*	0.0	0.2	3.2	5.2
Cc1sc2nc(SCC(=O)NCc3ccco3)n(C)c(=O)c2c1C	-0.3	-4.4	/	0.8	5.0	/
COc1ccc(-c2ccc(C#N)c(SCC(=O)Nc3sc4c(c3C#N)CCC4)n2)cc1	17.9	17.3	/	-1.3	6.8	/
Cc1ccc(/C=C(\NC(=O)c2ccccc2)C(=O)N2CCCCC2)cc1	-6.1	-1.9	0.0	0.3	-0.3	/
O=c1cc(N2CCN(c3ccccc3)CC2)[nH]c(=O)n1Cc1ccc(F)cc1	7.6	-0.6	0.0	0.8	-23.4	/
Cc1ccc(-n2c(O)c(C=Nc3ccccc3-c3n[nH]c(=S)[nH]c3=O)c3ccccc3c2=O)c(C)c1	15.3	32.0*	0.7	2.2	3.6	36.8
CC1CC(C)CN(C(=O)c2ccc3c(=O)n(Cc4ccc5c(c4)OCO5)c(=S)[nH]c3c2)C1 (stereo unspecified)	-10.8	31.9*	/	2.5	-0.7	5.1
CCCC(/C=C/c1ccc(OC(C)=O)cc1)=C1/c2ccccc2C(=O)N1c1ccccc1	10.6	5.6	0.0	-1.3	-10.1	/
C/C(=N\NC(=S)Nc1ccc(C)cc1)c1cccc(N)c1	10.3	26.8*	0.3	-1.4	-4.0	17.4
Cc1ccccc1NC(=O)c1ccc(NS(=O)(=O)c2cc(C(C)(C)C)cc(C)c2C)cc1	5.3	41.4*	0.0	0.5	-18.3	25.7
CC(C)C[C@@H](CNCC(=O)[C@H](Cc1c[nH]c2ccccc12)NC(=O)c1[nH]cnc1C(=O)N[C@@H](C)CN)NC(=O)c1nc[nH]c1C(=O)N[C@@H](Cc1ccccc1)C(=O)O	-9.2	33.9*	0.0	-1.0	-13.2	43.3
COc1ccc(NC(=O)c2c[nH]n3c(=O)cc(C4CCN(C(=O)OC(C)(C)C)CC4)nc23)cc1Cl	-1.8	29.0*	0.1	0.2	-1.1	20.4
Cc1nc(SCC(=O)c2cc3ccccc3oc2=O)c(C#N)c(-c2ccccc2)c1C(=O)Nc1ccccc1	10.3	28.4*	0.1	-0.9	-4.3	-5.9
O=C(COC(=O)c1ccc2c(c1)C(=O)N(c1cccc3ncccc13)C2=O)c1ccc(Cl)cc1	-0.8	8.8	0.0	0.7	5.8	/
O=C1NC[C@H](Cc2ccccc2)N(C[C@@H]2CCCN2C[C@H](Cc2ccccc2)N2C[C@H](Cc3ccc(O)cc3)N(CCc3ccccc3)C(=O)C2=O)C1=O	/	44.0*	0.0	/	5.5	48.9*
CC(=O)N(C)C[C@H]1Oc2ccccc2CC(=O)N(C)C[C@H]1C	/	/	0.0	/	/	/
Cn1c(=O)[nH]c(=O)c2c1[nH]c(=S)n2CCCc1ccccc1	7.3	32.4*	0.0	-3.8	-13.4	21.2
CCOc1cc(CN2CCN(CCOCCO)CC2)ccc1OC	-6.3	1.3	/	-0.7	-0.5	/
CC(=O)N(C)C[C@H]1Oc2cc(-c3ccncc3)ccc2S(=O)(=O)N([C@@H](C)CO)C[C@H]1C	/	/	-1.0	/	/	/
CO[C@H]1CN(C)C(=O)c2cc(NC(=O)C3CC3)ccc2OC[C@@H](C)N(C(=O)c2cccnc2)C[C@@H]1C	/	/	0.1	/	/	/
O=c1c2c(-c3ccco3)csc2nc(SCc2cn3cccnc3n2)n1-c1ccccc1	5.2	35.7*	/	-1.6	48.1*	7.9
O=[N+]([O-])c1cccc(C=NNc2ccccc2)c1	-2.6	-2.2	0.2	4.0	-0.1	/
COc1cccc(-n2c(SCC(=O)N3CCc4ccccc43)nnc2-c2c[nH]c3ccccc23)c1	3.3	38.4*	0.8	0.1	10.1	7.4
SMILES	Rpn11 block	NadD block	XiGFP reactiv	Rin1 Abl inh	ABHD5-PLIN5 inh	NadD conf
Cc1noc(C)c1S(=O)(=O)Nc1ccc2c(c1)C(=O)N([C@@H](C)CO)C[C@@H](C)[C@H](CN(C)Cc1ccc(Cl)c(Cl)c1)OCCCC[C@@H](C)O2	/	/	0.0	/	/	/
CCOc1ccc(CCN2C(=O)C(=O)N([C@@H](CC(C)C)CN3CCC[C@H]3CN3C(=O)C(=O)NC[C@@H]3Cc3ccccc3)C[C@@H]2Cc2ccc(O)cc2)cc1	/	34.7*	0.0	/	1.7	33.5
CCCNC(=O)N1C[C@@H](O)COC[C@H]2O[C@H](CC(=O)N3CCCCC3)CC[C@@H]21	/	/	0.7	/	/	/
CCCCNC(=O)c1ccc2nc(-c3ccco3)c(-c3ccco3)nc2c1	-39.9	6.7	0.2	2.1	13.5	/
O=C1CC(=C2c3ccccc3-c3ccccc32)C(=O)N1CCN1CCN(c2cccc(Cl)c2)CC1	6.5	68.9*	/	4.9	1.6	60.3*
CCN(CC)S(=O)(=O)c1cccc(NC(=O)C2SC(=Nc3ccc(C)cc3C)C(C(=O)NCC3CCCO3)=C2N)c1 (stereo unspecified)	-2.5	36.8*	/	1.3	-10.0	27.7
CC(=O)Nc1nc(-c2ccc([N+](=O)[O-])cc2)cs1	-5.5	-1.4	-0.1	2.3	1.8	/
Cn1cnc2c1c(=O)n(Cc1cccc(F)c1)c(=O)n2C	-1.3	-3.5	0.0	-0.1	8.4	/
N=c1c(S(=O)(=O)c2ccc(Cl)cc2)cc2c(=O)n3ccccc3nc2n1Cc1ccco1	18.3	42.9*	0.0	-2.0	27.9*	12.9
CC(=O)N1[C@H](CO)[C@@H](c2ccccc2)C12CN(C(=O)c1cnccn1)C2	/	/	0.2	/	/	/
CC(C)c1cccc(-c2ccc3c(c2)S(=O)(=O)c2cccc(C(=O)NCc4ccco4)c2C3=O)c1	6.8	33.8*	0.1	-3.2	21.0	41.7
COc1ccc(/C=C(\NC(=O)c2ccco2)C(=O)NCCc2nc3ccccc3[nH]2)cc1	-8.5	5.9	0.0	-1.3	-1.7	/
N=c1c(S(=O)(=O)c2ccc(Br)cc2)cc2c(=O)n3ccccc3nc2n1C1CCCCC1	3.5	42.3*	0.0	-0.3	-8.4	22.8

High-throughput results from PubChem BioAssay.
